Assay type in all cases: functional
The test system of experiment [1] is Rattus norvegicus. As to the kind of experiment: The compound was evaluated in vivo for percent decrease of sedation in rats at 3 mg/kg by subcutaneous administration using Rotarod assay.
The test system of experiment [2] is Rattus norvegicus. Briefly: The compound was evaluated in vivo for their ability to inhibit formalin induced flinching in rats by subcutaneous administration. A digest of the protocol: (§1)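 Rat formalin-induced flinching with subcutaneous dosing, starting at 10 or 30 mg/kg. Read-out is % inhibition of flinching at the dose given, or an A50 in mg/kg from titration.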

Experiment [3] has as its system Rattus norvegicus. Briefly: The compound was evaluated in vivo for sedation in rats by subcutaneous administration using Rotarod assay. Conditions: sc. A digest of the protocol: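 Sedation, taken as a centrally mediated side effect, scored by rotarod performance in rats after subcutaneous dosing. Read-out is the ED50 in mg/kg.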
Experiment [4] concerns Rattus norvegicus. As to the kind of experiment: The compound was evaluated in vivo for its ability to inhibit formalin induced flinching in rats by intrapaw administration. An outline of the steps:
(§2)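 Rat formalin-induced flinching with intrapaw dosing. Read-out is % inhibition of flinching at the stated dose. Agents reaching ≥80% antagonism at 300 µg were titrated to an A50 in µg.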

Experiment [5] concerns Rattus norvegicus. As to the kind of experiment: The compound was evaluated in vivo for antagonism of formalin induced financing in rats at 30 […] by subcutaneous administration. A digest of the protocol: as §1
The subject of experiment [6] is Rattus norvegicus. Briefly: The compound was evaluated in vivo for antagonism of formalin induced flinching in rats at 300 (microg) by intrapaw administration. A digest of the protocol:
as §2

For experiment [7], the system named is Rattus norvegicus. As to the kind of experiment: The compound was evaluated in vivo for antagonism of formalin induced […] in rats at 10 […] by subcutaneous administration. An outline of the steps:
as §1

Experiment [8] concerns Rattus norvegicus. Briefly: The compound was evaluated in vivo for antagonism of formalin induced flinching in rats at 1000 (microg) by intrapaw administration. A digest of the protocol:
as §2

The compound `CN(C(=O)Cc1ccccc1C(F)(F)F)[C@H](CN1CCCC1)c1ccccc1` showed a Decrease in the experiment on Rattus norvegicus [1] of 71%. Further, the A50 in the experiment with Rattus norvegicus [2] turned out to be 0.54 mg/kg.

As for `CN(C(=O)Cc1ccc(Cl)c(Cl)c1)[C@H](CN1CCCC1)c1ccccc1` [ICI-199,441], the 50% effective dose (ED50) in the experiment with Rattus norvegicus [3] was 0.14 mg/kg. Besides, the A50 in the experiment with Rattus norvegicus [4] was 0.74 µg; in the experiment on Rattus norvegicus [2], 0.05 mg/kg.

In the case of `CN(C(=O)Cc1ccccc1N(S(C)(=O)=O)S(C)(=O)=O)[C@H](CN1CCCC1)c1ccccc1`, the A50 in the experiment with Rattus norvegicus [4] was 17 µg. The Antagonism in the experiment with Rattus norvegicus [5] turned out to be 21%.

For the compound `CN(C(=O)Cc1ccc(Cl)c(Cl)c1N)[C@H](CN1CCCC1)c1ccccc1`, the A50 in the experiment on Rattus norvegicus [4] came out at 7 µg.

`CN(C(=O)Cc1ccccc1[N+](=O)[O-])[C@H](CN1CCCC1)c1ccccc1` returned an A50 in the experiment with Rattus norvegicus [4] of 29 µg.

In the experiment with Rattus norvegicus [3], `CN(C(=O)Cc1cccc(C(F)(F)F)c1)[C@H](CN1CCCC1)c1ccccc1` displayed an ED50 of 0.18 mg/kg. In the experiment with Rattus norvegicus [2], the A50 turned out to be 0.02 mg/kg.

`CN(C(=O)Cc1ccccc1N)[C@H](CN1CCCC1)c1ccccc1` returned a median effective dose (ED50) in the experiment with Rattus norvegicus [3] of 8.9 mg/kg. The A50 in the experiment on Rattus norvegicus [4] amounted to 65 µg; in the experiment with Rattus norvegicus [2] it was 1.5 mg/kg.

As to `CN(C(=O)Cc1ccc(Cl)c(Cl)c1N(S(C)(=O)=O)S(C)(=O)=O)[C@H](CN1CCCC1)c1ccccc1`, the A50 in the experiment with Rattus norvegicus [4] was determined as 28 µg.

With `CN(C(=O)Cc1cccc([N+](=O)[O-])c1)[C@H](CN1CCCC1)c1ccccc1`, the Antagonism in the experiment with Rattus norvegicus [6] is 95%.

Regarding `CN(C(=O)Cc1ccc(Cl)c(Cl)c1[N+](=O)[O-])[C@H](CN1CCCC1)c1ccccc1`, it took a dose of 0.97 mg/kg to reach the 50% effect level in the experiment on Rattus norvegicus [3] (ED50). Moreover, the results for the A50 in the experiment on Rattus norvegicus [4] and in the experiment on Rattus norvegicus [2] were 5.3 µg and 0.24 mg/kg, respectively.

Regarding `CN(C(=O)Cc1cccc(N(S(C)(=O)=O)S(C)(=O)=O)c1)[C@H](CN1CCCC1)c1ccccc1`, the values for the Antagonism with Rattus norvegicus [6] and in the experiment with Rattus norvegicus [7] were 91% and 15%, respectively.

`CN(C(=O)Cc1ccc(C(F)(F)F)cc1)[C@H](CN1CCCC1)c1ccccc1` came in with an ED50 in the experiment with Rattus norvegicus [3] of 0.12 mg/kg. Also, the values for the A50 with Rattus norvegicus [4] and with Rattus norvegicus [2] were 0.82 µg and 0.009 mg/kg, respectively.

Turning to `CN(C(=O)Cc1ccc(N(S(C)(=O)=O)S(C)(=O)=O)cc1)[C@H](CN1CCCC1)c1ccccc1`, the Antagonism was determined as 95% in the experiment with Rattus norvegicus [8] and 30% in the experiment on Rattus norvegicus [5].

As to `CN(C(=O)Cc1cccc(N)c1)[C@H](CN1CCCC1)c1ccccc1`, in the experiment on Rattus norvegicus [6], the Antagonism was 58%.

In turn, `CN(C(=O)Cc1ccc(N)cc1)[C@H](CN1CCCC1)c1ccccc1` yielded an Antagonism in the experiment with Rattus norvegicus [6] of 52%.

For the origin of these results see ChEMBL document CHEMBL1132816, “Arylacetamides as peripherally restricted kappa opioid receptor agonists” (Bioorg Med Chem Lett, 2000).
